{"data": "Assay results of several laboratories", "MTNR1A": "Melatonin receptor type 1A (MTNR1A, Homo sapiens, UniProt P48039)", "note": "Compare with care: the assays were run in different laboratories."}
{"SMILES": "COc1ccc2cccc(C(CO)CNC(=O)CF)c2c1 (centres unmarked)", "target": "MTNR1A", "assay": "GTPγS binding, agonist, radiometric", "conditions": "cell membranes", "quantity": "Emax", "value": "47%"}
{"SMILES": "C#Cc1n[nH]c2c(-c3cn([C@@H](C)c4ccccn4)c(=O)[nH]c3=O)cc(F)cc12", "target": "Rho-associated protein kinase 2 (ROCK2, Homo sapiens, UniProt O75116)", "assay": "enzyme activity, inhibitor", "conditions": "0.1 µM", "quantity": "inhibition", "value": "1.2%"}
{"SMILES": "CCN(CC)CCCC[C@H](NC(=O)[C@H](CC(C)C)NC(=O)[C@H](C)NC(=O)[C@H](Cc1ccccc1)NC(=O)c1ccc(C(C)(C)C)cc1)C(=O)N[C@@H](CO)C(=O)OC", "target": "B2 bradykinin receptor (BDKRB2, Homo sapiens, UniProt P30411)", "assay": "ligand displacement, radioligand", "conditions": "10 µM", "quantity": "remaining binding", "value": "107%"}
{"SMILES": "COc1ccc2[nH]cc(CCNC(=O)CI)c2c1", "target": "MTNR1A", "assay": "GTPγS binding, agonist, radiometric", "conditions": "cell membranes", "quantity": "Emax", "value": "83%"}
{"SMILES": "CNC1(c2ccccc2Cl)CCCCC1=O (racemic)", "target": "Fatty-acid amide hydrolase 1 (FAAH, Homo sapiens, UniProt O00519)", "assay": "enzyme activity, inhibitor", "conditions": "30 µM", "quantity": "inhibition", "value": "2%"}
{"SMILES": "Cc1nn(C)cc1-c1nc2c(N3CCN(Cc4ccc(Cl)cc4)CC3)c(Cl)cnc2[nH]1", "target": "Receptor-type tyrosine-protein kinase FLT3 (FLT3, Homo sapiens, UniProt P36888)", "assay": "binding, competition with immobilised ligand", "conditions": "1 µM", "quantity": "remaining binding", "value": "0.4%"}
{"SMILES": "COc1ncccc1-c1cnn2ccc(N3CCN(C(=O)OC(C)C)CC3)nc12", "target": "Serine/threonine-protein kinase ULK3 (ULK3, Homo sapiens, UniProt Q6PHR2)", "assay": "binding, competition with immobilised ligand", "conditions": "1 µM", "quantity": "remaining binding", "value": "54%"}
{"SMILES": "Nc1ncc(-c2nc(N3CCOCC3)nc(N3CCOCC3)n2)c(C(F)F)n1", "target": "Serine/threonine-protein kinase DCLK3 (DCLK3, Homo sapiens, UniProt Q9C098)", "assay": "binding, competition with immobilised ligand", "conditions": "10 µM", "quantity": "remaining binding", "value": "73%"}
